Data published in ChEMBL document CHEMBL3627661, “Synthesis and biological evaluation of di-aryl urea derivatives as c-Kit inhibitors” (Bioorg Med Chem, 2015).

How the values were obtained:
[1] = molecular target: Epidermal growth factor receptor (Homo sapiens, UniProt P00533); assay: Inhibition of human EGFR after 1 hr using [gamma-32P]ATP
[2] = molecular target: RAF proto-oncogene serine/threonine-protein kinase (Homo sapiens, UniProt P04049); assay: Inhibition of Raf (unknown origin) by radiometric protein kinase assay
[3] = molecular target: Vascular endothelial growth factor receptor 3 (Homo sapiens, UniProt P35916); assay: Inhibition of VEGFR3 (unknown origin) by radiometric protein kinase assay
[4] = molecular target: Platelet-derived growth factor receptor beta (Homo sapiens, UniProt P09619); assay: Inhibition of PDGFR-beta (unknown origin) by radiometric protein kinase assay
[5] = molecular target: Proto-oncogene tyrosine-protein kinase Src (Homo sapiens, UniProt P12931); assay: Inhibition of Src (unknown origin) by radiometric protein kinase assay
[6] = molecular target: Vascular endothelial growth factor receptor 1 (Homo sapiens, UniProt P17948); assay: Inhibition of VEGFR1 (unknown origin) by radiometric protein kinase assay
[7] = molecular target: Vascular endothelial growth factor receptor 2 (Homo sapiens, UniProt P35968); assay: Inhibition of human recombinant VEGFR-2 after 1 hr using [gamma-32P]ATP
Method in brief: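 Recombinant human VEGFR-2 (10 ng) was incubated for 1 h at 28 °C with varying compound concentrations. Kinase buffer: Tris 50 mM pH 7.5, BSA, MnCl2 1.5 mM, MgCl2 10 mM, DTT 2.5 mM, Na3VO4, β-glycerophosphate 5 mM. Substrate was poly(Glu4/Tyr), with ATP plus [γ-32P]ATP; final DMSO was 0.1%. The reaction was stopped with 100% TCA, wells were washed with 10% TCA, and each well was counted for 1 min.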

[8] = molecular target: Mast/stem cell growth factor receptor Kit (Homo sapiens, UniProt P10721); assay: Inhibition of c-Kit (unknown origin) by radiometric protein kinase assay
[9] = molecular target: Hepatocyte growth factor receptor (Homo sapiens, UniProt P08581); assay: Inhibition of c-MET (unknown origin) by radiometric protein kinase assay

Sequence of RAF proto-oncogene serine/threonine-protein kinase (P04049 whole entry): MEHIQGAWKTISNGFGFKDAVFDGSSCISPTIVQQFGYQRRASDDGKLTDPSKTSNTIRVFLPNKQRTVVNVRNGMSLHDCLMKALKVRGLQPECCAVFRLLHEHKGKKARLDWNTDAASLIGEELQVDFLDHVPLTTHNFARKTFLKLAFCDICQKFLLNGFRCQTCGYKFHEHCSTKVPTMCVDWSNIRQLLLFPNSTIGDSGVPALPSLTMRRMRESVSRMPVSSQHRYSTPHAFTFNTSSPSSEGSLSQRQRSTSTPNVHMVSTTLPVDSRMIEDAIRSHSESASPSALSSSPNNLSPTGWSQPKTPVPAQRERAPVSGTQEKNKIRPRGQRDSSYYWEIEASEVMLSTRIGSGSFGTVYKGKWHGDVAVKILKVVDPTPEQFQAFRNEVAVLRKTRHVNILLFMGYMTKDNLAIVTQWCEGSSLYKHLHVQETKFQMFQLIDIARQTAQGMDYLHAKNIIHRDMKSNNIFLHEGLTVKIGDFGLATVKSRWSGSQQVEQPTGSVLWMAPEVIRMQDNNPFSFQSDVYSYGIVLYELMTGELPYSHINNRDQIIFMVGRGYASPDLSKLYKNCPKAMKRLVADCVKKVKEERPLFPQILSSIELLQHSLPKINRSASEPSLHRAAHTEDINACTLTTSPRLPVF
Sequence of Mast/stem cell growth factor receptor Kit (P10721 whole entry): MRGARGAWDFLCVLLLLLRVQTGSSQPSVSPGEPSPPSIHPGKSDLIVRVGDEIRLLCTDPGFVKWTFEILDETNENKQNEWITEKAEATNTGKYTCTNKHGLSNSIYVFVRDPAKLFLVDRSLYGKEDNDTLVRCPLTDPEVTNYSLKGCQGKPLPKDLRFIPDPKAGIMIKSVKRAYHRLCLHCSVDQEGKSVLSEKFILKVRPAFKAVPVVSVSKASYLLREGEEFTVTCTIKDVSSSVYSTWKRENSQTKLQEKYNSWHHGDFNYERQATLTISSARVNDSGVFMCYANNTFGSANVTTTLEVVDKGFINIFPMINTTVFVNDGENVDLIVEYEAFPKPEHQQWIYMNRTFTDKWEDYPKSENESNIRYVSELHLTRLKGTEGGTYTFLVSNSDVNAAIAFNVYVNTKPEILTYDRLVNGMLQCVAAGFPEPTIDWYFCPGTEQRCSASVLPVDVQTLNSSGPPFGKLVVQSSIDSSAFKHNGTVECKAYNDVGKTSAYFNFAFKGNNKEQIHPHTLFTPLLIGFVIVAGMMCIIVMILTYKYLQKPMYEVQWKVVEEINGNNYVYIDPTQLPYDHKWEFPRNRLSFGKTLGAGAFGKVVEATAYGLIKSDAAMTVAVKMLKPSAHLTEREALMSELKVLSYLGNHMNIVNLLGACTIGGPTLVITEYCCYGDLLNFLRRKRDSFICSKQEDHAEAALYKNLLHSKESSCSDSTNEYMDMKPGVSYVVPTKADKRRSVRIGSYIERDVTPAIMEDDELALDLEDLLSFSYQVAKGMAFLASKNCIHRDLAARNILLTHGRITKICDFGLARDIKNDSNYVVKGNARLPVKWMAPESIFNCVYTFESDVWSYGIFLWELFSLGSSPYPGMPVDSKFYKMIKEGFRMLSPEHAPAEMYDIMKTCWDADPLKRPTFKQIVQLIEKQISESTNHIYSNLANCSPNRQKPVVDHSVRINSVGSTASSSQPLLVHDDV
Sequence of Proto-oncogene tyrosine-protein kinase Src (P12931 2-536 limits assumed): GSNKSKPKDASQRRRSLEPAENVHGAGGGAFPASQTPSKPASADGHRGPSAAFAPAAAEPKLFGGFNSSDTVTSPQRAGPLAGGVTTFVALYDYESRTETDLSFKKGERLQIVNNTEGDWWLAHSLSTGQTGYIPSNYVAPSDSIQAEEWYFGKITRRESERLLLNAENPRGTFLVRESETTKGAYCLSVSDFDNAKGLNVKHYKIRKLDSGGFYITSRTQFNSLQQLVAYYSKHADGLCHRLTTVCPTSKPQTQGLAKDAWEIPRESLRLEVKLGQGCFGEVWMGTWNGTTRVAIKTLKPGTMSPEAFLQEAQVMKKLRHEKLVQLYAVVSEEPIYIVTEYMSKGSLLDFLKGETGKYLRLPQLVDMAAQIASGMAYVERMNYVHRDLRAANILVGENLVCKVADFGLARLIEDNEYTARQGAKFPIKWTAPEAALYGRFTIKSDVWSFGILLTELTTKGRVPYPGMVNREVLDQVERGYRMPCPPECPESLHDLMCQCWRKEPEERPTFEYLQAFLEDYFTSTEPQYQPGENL
Sequence of Vascular endothelial growth factor receptor 2 (P35968 whole entry): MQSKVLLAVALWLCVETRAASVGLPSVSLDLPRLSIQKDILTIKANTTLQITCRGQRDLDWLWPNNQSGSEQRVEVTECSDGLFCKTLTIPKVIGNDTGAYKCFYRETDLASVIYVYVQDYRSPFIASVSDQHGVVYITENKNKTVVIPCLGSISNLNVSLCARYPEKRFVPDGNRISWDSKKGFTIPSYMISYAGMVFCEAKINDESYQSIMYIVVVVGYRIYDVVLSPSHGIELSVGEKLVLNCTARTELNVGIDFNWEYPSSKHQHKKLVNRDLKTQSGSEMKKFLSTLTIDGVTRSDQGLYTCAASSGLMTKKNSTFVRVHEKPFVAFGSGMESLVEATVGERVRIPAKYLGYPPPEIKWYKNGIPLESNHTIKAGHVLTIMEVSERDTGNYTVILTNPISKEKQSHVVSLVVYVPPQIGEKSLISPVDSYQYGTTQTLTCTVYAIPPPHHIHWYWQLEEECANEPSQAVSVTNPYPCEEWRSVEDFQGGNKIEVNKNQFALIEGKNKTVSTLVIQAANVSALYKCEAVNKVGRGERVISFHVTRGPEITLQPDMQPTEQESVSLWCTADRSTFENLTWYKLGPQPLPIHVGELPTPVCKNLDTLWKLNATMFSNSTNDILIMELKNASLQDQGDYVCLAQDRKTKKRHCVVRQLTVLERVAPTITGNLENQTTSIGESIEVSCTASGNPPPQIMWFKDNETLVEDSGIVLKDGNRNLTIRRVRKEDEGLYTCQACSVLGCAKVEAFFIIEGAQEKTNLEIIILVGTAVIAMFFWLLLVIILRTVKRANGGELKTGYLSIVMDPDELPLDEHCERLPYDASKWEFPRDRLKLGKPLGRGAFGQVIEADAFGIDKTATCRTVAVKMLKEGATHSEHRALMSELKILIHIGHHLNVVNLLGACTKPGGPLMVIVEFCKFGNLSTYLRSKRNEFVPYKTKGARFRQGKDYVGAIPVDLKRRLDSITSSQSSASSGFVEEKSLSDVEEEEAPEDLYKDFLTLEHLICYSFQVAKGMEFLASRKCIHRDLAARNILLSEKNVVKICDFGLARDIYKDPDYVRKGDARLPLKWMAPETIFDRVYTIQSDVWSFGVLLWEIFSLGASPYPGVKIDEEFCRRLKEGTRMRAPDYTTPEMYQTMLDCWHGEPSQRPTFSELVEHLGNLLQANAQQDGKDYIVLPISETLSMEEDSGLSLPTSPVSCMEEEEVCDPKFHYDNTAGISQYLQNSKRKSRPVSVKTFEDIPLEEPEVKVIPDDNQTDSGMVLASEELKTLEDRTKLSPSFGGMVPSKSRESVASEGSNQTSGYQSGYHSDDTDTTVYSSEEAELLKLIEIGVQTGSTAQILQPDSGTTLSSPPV
Sequence of Epidermal growth factor receptor (P00533 whole entry): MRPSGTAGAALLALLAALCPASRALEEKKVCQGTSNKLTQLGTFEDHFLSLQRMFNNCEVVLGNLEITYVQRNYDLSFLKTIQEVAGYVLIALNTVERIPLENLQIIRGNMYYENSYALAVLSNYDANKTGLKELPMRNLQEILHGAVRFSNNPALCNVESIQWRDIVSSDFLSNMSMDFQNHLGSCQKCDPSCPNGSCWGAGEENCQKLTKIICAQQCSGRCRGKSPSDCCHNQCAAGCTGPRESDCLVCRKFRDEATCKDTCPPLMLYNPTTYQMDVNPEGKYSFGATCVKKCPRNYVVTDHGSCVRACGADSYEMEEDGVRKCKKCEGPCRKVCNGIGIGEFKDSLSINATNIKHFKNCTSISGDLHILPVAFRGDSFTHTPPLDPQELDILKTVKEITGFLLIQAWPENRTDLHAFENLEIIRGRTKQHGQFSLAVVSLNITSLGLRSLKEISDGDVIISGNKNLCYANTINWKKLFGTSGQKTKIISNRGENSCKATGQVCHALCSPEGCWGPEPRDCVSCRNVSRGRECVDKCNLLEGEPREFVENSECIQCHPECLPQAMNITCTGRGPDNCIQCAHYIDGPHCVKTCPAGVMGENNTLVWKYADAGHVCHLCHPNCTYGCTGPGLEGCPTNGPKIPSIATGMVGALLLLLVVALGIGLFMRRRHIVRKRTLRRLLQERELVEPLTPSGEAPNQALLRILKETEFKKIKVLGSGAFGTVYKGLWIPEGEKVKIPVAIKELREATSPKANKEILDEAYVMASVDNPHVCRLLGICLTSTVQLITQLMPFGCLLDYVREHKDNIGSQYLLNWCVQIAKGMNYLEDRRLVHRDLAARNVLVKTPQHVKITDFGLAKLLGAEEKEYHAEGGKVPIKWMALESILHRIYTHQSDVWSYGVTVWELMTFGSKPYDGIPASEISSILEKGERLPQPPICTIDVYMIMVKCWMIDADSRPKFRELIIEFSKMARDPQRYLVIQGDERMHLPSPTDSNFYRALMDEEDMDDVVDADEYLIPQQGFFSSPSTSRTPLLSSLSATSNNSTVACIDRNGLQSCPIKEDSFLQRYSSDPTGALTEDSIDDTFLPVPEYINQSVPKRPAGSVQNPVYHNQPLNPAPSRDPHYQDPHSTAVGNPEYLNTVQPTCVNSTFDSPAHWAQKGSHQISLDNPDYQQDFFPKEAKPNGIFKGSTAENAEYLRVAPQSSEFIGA

IC50 [1] [nM]	IC50 [2] [nM]	IC50 [3] [nM]	IC50 [4] [nM]	IC50 [5] [nM]	IC50 [6] [nM]	IC50 [7] [nM]	IC50 [8] [nM]	IC50 [9] [nM]	Compound
> 10000									O=C(Nc1cccc(Br)c1)Nc1ccc(Oc2ncnc3sccc23)cc1Cl
3950	> 10000	420	2820	7640	7150	310	6	> 10000	O=C(Nc1ccc(Nc2ncnc3sc4c(c23)CCCC4)cc1)Nc1cccc(Br)c1
> 10000									CCOC(=O)Nc1ccc(Oc2ncnc3cc(OC)c(OC)cc23)cc1C
> 10000						710			CCOC(=O)Nc1ccc(Oc2ncnc3ccccc23)cc1C
	930	9	5	5470	46		16	2310	COc1cc2ncnc(Oc3ccc(NC(=O)Nc4cccc(Br)c4)cc3)c2cc1OC
7710						12	3		COc1cc2ncnc(Nc3ccc(NC(=O)Nc4cccc(Br)c4)cc3)c2cc1OC
> 10000	> 10000	6	570	> 10000	1080	18	11	> 10000	O=C(Nc1ccc(Oc2ncnc3sccc23)cc1)Nc1cccc(Br)c1
1260						15			O=C(Nc1cccc(Br)c1)Nc1ccc(Oc2ncnc3sc4c(c23)CCCC4)cc1Cl
> 10000						> 10000			CCOC(=O)Nc1ccc(Nc2ncnc3sc4c(c23)CCCC4)cc1C
> 10000						3500			Fc1ccc(Oc2ncnc3sc4c(c23)CCCC4)cc1Cl
> 10000	4020	1980	2120	> 10000	> 10000		1	> 10000	O=C(Nc1ccc(Nc2ncnc3sccc23)cc1)Nc1cccc(Br)c1
> 10000									COc1cc2ncnc(Oc3ccc(NC(=O)Nc4cccc(Br)c4)c(Cl)c3)c2cc1OC
590									Fc1ccc(Oc2ncnc3ccccc23)cc1Cl
30									Fc1ccc(Nc2ncnc3ccccc23)cc1Cl
> 10000									Cc1cc(Oc2ncnc3sccc23)ccc1NC(=O)Nc1cccc(Br)c1
> 10000									CCOC(=O)Nc1ccc(Nc2ncnc3ccccc23)cc1C
> 10000	5840	1020	2300	8460	1700	11	17	> 10000	O=C(Nc1ccc(Oc2ncnc3sc4c(c23)CCCC4)cc1)Nc1cccc(Br)c1
> 10000	> 10000	47	850	> 10000	5750	91	1	> 10000	O=C(Nc1ccc(Nc2ncnc3ccccc23)cc1)Nc1cccc(Br)c1
2980									Fc1ccc(Nc2ncnc3sccc23)cc1Cl
> 10000									CCOC(=O)Nc1ccc(Oc2ncnc3sccc23)cc1C
1330						> 10000			Fc1ccc(Nc2ncnc3sc4c(c23)CCCC4)cc1Cl
> 10000	6220	7	320	> 10000	650	8	14	> 10000	O=C(Nc1ccc(Oc2ncnc3ccccc23)cc1)Nc1cccc(Br)c1
3290						34			Cc1cc(Oc2ncnc3sc4c(c23)CCCC4)ccc1NC(=O)Nc1cccc(Br)c1
